Assay results published in ChEMBL document CHEMBL2384998, “Modular, efficient synthesis of asymmetrically substituted piperazine scaffolds as potent calcium channel blockers” (Bioorg Med Chem Lett, 2013).

Columns and labels:
Rattus norvegicus = species on record: Rattus norvegicus; assay: Selectivity ratio of IC50 for rat cardiac Cav1.2 L-type channel to IC50 for rat brain Cav2.2 N-type channel
[1] = biological target: Voltage-dependent L-type calcium channel subunit alpha-1C (Rattus norvegicus, UniProt P22002); assay: Inhibition of rat cardiac Cav1.2 L-type channel expressed in HEK cells after 20 mins by FLIPR assay; assay type: cell-based, HEK293
Method in brief: (§1)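 Fluorescence Ca²⁺ influx read by FLIPR with the Ca²⁺ indicator dye Fluo-4. Each compound was tested as an 8-point concentration-response profile spanning 0.003–10 μM, giving IC50. Membrane potential and channel state were set by changing the external potassium ion concentration.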

[2] = biological target: Voltage-dependent N-type calcium channel subunit alpha-1B (Rattus norvegicus, UniProt Q02294); assay: Inhibition of rat brain Cav2.2 N-type channel expressed in HEK cells after 20 mins by FLIPR assay; assay type: cell-based, HEK293
Method in brief: as §1

Chain of Voltage-dependent N-type calcium channel subunit alpha-1B (Q02294 whole entry): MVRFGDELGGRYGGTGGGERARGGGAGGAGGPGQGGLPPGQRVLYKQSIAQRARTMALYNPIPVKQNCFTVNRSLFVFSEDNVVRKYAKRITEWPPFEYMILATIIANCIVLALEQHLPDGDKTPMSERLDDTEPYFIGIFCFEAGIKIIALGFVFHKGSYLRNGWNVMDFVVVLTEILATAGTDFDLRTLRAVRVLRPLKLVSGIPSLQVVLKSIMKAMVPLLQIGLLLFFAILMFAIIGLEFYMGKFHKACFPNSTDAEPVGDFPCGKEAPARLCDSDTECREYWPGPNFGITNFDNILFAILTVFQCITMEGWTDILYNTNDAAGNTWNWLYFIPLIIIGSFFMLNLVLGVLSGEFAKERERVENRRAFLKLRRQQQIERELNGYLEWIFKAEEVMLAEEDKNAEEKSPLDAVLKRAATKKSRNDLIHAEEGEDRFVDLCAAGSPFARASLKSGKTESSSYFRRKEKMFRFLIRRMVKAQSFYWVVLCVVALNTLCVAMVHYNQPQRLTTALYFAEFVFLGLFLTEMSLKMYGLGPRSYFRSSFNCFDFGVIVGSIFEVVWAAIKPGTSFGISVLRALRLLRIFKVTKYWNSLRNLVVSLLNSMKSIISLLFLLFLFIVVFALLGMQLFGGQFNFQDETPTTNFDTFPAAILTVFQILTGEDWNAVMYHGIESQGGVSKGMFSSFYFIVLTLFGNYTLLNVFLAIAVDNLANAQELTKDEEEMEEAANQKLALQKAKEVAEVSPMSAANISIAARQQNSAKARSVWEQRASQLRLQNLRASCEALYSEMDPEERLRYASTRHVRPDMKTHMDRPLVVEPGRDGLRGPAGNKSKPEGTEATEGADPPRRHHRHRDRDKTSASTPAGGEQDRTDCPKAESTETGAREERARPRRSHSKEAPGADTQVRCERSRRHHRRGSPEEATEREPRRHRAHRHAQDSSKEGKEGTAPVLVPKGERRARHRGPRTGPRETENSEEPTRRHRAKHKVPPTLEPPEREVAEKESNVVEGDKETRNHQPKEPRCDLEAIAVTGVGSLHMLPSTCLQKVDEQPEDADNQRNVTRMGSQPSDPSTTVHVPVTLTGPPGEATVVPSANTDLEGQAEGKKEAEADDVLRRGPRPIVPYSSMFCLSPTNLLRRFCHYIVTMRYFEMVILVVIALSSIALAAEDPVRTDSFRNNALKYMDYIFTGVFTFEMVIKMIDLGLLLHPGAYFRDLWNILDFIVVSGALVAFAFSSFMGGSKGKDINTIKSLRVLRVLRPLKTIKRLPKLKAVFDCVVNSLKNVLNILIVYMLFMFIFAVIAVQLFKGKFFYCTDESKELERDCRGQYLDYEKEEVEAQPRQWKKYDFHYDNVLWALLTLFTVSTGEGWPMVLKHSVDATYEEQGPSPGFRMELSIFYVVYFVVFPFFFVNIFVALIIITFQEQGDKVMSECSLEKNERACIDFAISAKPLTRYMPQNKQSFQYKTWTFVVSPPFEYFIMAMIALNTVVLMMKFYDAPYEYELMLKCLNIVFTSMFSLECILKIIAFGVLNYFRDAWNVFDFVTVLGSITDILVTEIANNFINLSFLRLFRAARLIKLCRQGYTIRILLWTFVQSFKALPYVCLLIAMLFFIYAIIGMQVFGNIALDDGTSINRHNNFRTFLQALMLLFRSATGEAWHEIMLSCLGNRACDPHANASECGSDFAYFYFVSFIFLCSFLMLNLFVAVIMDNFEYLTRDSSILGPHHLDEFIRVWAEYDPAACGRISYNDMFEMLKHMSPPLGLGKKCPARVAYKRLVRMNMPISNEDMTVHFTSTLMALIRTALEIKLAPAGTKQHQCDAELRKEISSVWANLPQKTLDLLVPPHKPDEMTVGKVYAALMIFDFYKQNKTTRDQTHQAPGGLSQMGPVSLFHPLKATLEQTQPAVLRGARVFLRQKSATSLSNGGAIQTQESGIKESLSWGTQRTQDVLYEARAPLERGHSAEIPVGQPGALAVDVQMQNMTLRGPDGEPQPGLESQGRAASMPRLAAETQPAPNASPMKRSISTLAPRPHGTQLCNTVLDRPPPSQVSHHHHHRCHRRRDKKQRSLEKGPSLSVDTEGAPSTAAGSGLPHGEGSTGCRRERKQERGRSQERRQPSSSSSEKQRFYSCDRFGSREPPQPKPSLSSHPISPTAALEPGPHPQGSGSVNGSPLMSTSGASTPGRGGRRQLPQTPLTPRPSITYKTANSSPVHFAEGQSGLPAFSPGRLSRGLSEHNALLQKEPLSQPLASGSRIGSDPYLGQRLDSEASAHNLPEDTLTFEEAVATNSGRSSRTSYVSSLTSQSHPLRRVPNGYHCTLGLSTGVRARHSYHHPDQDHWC
Chain of Voltage-dependent L-type calcium channel subunit alpha-1C (P22002 whole entry): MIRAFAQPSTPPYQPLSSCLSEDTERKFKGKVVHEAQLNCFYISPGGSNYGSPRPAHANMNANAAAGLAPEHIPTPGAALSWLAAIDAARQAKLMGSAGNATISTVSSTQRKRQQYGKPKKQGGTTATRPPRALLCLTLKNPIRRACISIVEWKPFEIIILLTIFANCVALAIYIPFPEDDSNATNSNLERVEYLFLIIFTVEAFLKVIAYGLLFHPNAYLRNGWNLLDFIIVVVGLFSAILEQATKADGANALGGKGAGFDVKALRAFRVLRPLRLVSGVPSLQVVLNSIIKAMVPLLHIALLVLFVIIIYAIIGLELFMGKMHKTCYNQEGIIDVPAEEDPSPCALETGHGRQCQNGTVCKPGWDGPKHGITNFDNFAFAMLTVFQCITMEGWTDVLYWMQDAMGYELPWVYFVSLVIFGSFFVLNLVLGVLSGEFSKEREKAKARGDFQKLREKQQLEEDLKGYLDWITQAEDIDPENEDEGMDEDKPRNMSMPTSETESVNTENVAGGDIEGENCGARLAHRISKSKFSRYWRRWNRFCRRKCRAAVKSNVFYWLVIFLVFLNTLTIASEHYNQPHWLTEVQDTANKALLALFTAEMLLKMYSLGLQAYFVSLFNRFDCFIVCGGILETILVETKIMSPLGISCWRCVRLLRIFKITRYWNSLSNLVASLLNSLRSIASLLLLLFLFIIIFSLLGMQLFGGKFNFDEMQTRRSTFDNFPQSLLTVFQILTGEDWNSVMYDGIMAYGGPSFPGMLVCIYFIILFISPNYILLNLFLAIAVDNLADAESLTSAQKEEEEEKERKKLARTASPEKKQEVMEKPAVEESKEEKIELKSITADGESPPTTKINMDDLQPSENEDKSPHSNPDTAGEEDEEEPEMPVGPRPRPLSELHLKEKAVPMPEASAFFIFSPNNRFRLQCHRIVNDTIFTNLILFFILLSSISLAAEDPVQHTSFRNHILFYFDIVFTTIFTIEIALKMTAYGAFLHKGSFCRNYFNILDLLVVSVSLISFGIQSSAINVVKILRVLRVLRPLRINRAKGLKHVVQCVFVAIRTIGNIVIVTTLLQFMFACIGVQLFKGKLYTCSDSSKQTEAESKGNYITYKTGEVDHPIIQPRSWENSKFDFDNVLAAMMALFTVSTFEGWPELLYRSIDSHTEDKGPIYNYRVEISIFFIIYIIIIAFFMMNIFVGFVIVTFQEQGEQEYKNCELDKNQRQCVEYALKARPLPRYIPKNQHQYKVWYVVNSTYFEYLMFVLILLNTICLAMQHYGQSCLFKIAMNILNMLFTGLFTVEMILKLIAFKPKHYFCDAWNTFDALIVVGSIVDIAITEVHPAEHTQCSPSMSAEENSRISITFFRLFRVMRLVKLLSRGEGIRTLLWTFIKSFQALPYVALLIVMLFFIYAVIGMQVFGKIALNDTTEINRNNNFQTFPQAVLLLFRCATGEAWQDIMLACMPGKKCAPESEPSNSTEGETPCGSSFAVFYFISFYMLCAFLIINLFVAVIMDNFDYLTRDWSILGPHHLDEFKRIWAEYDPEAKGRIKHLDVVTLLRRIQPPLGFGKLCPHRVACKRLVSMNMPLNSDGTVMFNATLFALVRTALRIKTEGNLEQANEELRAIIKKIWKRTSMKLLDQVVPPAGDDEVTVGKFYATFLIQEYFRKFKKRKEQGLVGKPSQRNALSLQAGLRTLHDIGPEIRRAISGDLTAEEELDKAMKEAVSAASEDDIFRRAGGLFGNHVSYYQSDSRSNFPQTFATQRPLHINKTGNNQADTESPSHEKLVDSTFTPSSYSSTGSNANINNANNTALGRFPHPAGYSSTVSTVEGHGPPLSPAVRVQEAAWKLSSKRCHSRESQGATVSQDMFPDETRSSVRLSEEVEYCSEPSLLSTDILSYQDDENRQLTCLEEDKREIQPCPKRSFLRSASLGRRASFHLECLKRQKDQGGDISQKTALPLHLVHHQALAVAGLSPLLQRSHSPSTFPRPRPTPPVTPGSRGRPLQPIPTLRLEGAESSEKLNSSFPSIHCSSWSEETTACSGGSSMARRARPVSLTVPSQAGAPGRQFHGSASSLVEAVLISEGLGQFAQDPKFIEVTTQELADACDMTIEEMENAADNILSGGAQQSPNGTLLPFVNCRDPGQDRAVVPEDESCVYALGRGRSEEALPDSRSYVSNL

SMILES | Ratio IC50 (Rattus norvegicus) | IC50 [1] [µM] | IC50 [2] [µM]
CCCCCCCCC[C@@H]1CN[C@H](C)CN1Cc1ccccc1 (relative stereo) | 0.6 | 5.6 | 10
Cc1ccc(S(=O)(=O)N2C[C@@H](CCCO[Si](C)(C)C(C)(C)C)N(C(c3ccccc3)c3ccccc3)C[C@H]2C)cc1 (relative stereo) | 2 | 5.1 | 2.6
C[C@@H]1CN(Cc2ccc(F)cc2)[C@H](Cc2ccccc2)CN1 (relative stereo) | 1.2 | 10 | 8.37
C[C@@H]1CN(C(c2ccccc2)c2ccccc2)[C@H](CCCCO[Si](C)(C)C(C)(C)C)CN1 (relative stereo) | 1.4 | 1.53 | 1.07
C[C@@H]1CN(Cc2ccccc2)[C@H](Cc2ccccc2)CN1S(=O)(=O)c1ccc(C(F)(F)F)cc1 (relative stereo) | 1 | 10 | 10
C[C@@H]1CN(C(c2ccccc2)c2ccccc2)[C@H](CCCCO[Si](C)(C)C(C)(C)C)CN1S(=O)(=O)c1ccc(C(F)(F)F)cc1 (relative stereo) | 1 | 10 | 10
C[C@@H]1CN(Cc2ccccc2)[C@H](CCCCO[Si](C)(C)C(C)(C)C)CN1 (relative stereo) | 0.7 | 3.34 | 4.85
C[C@@H]1CN(Cc2ccccc2)[C@H](CCCCO)CN1 (relative stereo) | – | 10 | 9.6
C[C@@H]1CN(Cc2ccc(F)cc2)[C@H](Cc2ccccc2)CN1C(=O)C(c1ccccc1)c1ccccc1 (relative stereo) | – | – | 10
C[C@@H]1CN(C(c2ccccc2)c2ccccc2)[C@H](Cc2ccccc2)CN1 | 0.4 | 1.78 | 4.34
C[C@@H]1CN(C(c2ccccc2)c2ccccc2)[C@H](CCCO[Si](C)(C)C(C)(C)C)CN1 (relative stereo) | 0.7 | 6.8 | 10
C[C@@H]1CN(Cc2ccccc2)[C@H](Cc2ccccc2)CN1 (relative stereo) | 1 | 10 | 10
C[C@@H]1CN(Cc2ccc(F)cc2)[C@H](Cc2ccccc2)CN1S(=O)(=O)c1ccc(C(F)(F)F)cc1 (relative stereo) | 1 | 10 | 10
C[C@@H]1CN(C(c2ccccc2)c2ccccc2)[C@H](CCCCO)CN1 (relative stereo) | 6 | 5.4 | 0.85
Cc1ccc(S(=O)(=O)N2C[C@@H](CCCCO[Si](C)(C)C(C)(C)C)N(C(c3ccccc3)c3ccccc3)C[C@H]2C)cc1 (relative stereo) | 1.7 | 8.2 | 4.7
CCCCC[C@@H]1CN[C@H](C)CN1C(c1ccccc1)c1ccccc1 (relative stereo) | 0.7 | 1.78 | 2.4
CCCCC[C@@H]1CN[C@H](C)CN1Cc1ccccc1 (relative stereo) | 0.9 | 9.23 | 9.84
